OX1R antag-1: blocks the human orexin 1 receptor; actives 0.43% (n = 330,000); CHO/OX1R cells, Fluo-8 calcium fluorescence, orexin A; AID 434989; inhibition, % at 5 µM;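 active = inhibition above its plate's threshold, mean inhibition of all tested compounds on the plate plus 3 SD, cut at about 37% in these data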
Target sequence (O43613 whole entry, looked up): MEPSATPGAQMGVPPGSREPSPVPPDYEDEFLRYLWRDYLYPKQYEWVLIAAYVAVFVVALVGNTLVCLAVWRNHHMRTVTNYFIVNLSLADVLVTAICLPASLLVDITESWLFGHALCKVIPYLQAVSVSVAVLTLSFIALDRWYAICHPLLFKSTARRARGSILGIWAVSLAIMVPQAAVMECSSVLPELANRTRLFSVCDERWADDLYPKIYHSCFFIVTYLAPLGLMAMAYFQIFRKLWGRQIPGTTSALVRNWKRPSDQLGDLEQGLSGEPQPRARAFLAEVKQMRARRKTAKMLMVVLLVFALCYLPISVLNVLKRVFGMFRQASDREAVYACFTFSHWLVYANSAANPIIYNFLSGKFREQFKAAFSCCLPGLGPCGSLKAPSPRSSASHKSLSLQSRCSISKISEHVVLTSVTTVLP
TAAR1 antagonist: human TAAR1 antagonism; actives 1.5% (n = 360,000); AID 624466; Q96RJ0; inhibition, % at 3 µM; CHO RD-HGA16 TAAR1, Fluo-8 calcium fluorescence, antagonist;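 active = inhibition above a per-plate cutoff, the mean inhibition of test compounds on that plate plus 3 SD, cut at about 49% in these data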
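Test system – hTAAR1-expressing CHO RD-HGA16 cells, Gα16-coupled · Reagent – β-PEA at EC80 concentration, post-compound challenge · Compound dosing – 3 µM, single point · Timing – 140 s kinetic read after compound, 140 s after agonist · Detection – Fluo-8 intracellular calcium dye fluorescence, real-time kinetic reads · Control set – DMSO and EC80 PEA controls · Repeats – n of 1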
GalR3 antagonist: antagonists of human GalR3 | O60755 | HEK293 GalR3-CNG cAMP membrane potential fluorescence; galR3 body fused to GalR1 C-terminus | inhibition, % at 3 µM | actives 0.44% (n = 360,000);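 active = inhibition above the screen-wide average plus 3 SD, cut at about 13% in these data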;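 note: forskolin and galanin both at EC90 stimulate the cells; cAMP rise reported by CNG channel membrane potential dye signal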
Target sequence (O60755 1-299 limits assumed): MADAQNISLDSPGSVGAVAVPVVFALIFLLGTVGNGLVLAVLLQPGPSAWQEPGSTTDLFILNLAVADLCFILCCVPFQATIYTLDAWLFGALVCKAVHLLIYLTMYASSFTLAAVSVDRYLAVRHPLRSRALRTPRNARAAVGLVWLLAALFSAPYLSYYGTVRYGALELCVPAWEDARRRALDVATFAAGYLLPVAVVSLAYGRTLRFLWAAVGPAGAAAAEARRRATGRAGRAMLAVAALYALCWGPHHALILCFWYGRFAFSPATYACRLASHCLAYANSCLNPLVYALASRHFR
OX1R antag-2: OX1R (human) antagonism. O43613. OX1R-expressing cells, FRET antagonist read-out. inhibition, % at 6.6 µM. actives 1.8% (n = 330,000). AID 485270; in the data active = inhibition mostly above about 38%, no sharp cut-off; inactive = mostly below about 40%
CHO parental Ca: counter-screen for OX1R antagonists: effect in parental CHO cells; inhibition, % at 5.6 µM; parental CHO-K1, ATP-induced calcium, Fluo-8 fluorescence; AID 463079; actives 0.63% (n = 330,000);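 active = inhibition above that plate's mean sample inhibition plus 3 SD, cut at about 26% in these data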
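test system = CHO parental line | reagent = ATP stimulus | measured by = intracellular calcium via Fluo-8 no-wash fluorescent dye | control set = ATP and no-ATP DMSO wells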
TAAR1 agonist: human TAAR1 agonism; Q96RJ0; CHO RD-HGA16 TAAR1, Fluo-8 calcium fluorescence; vehicle wells 0%, saturating PEA agonist 100%; activation, % at 3 µM; actives 0.99% (n = 360,000);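 active = activation above the mean activation of all test compounds in the run plus 3 SD, cut at about 38% in these data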
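Test system: RD-HGA16 (CHO) cells co-expressing Gα16 and hTAAR1 / Benchmarks: DMSO vehicle as 0%, PEA at EC100 as 100% / Repeats: no replicates (n 1) / Measure: % activation from peak over basal fluorescence ratio, DMSO-to-PEA scaled / Timing: 17-24 h plating, Fluo-8 75 min 37 °C, 30 min RT / Technique: kinetic Fluo-8 calcium fluorescence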
TAAR1 ag conf: human TAAR1 agonism, confirmed. activation, % at 3 µM. shares compounds with TAAR1 agonist. AID 651783. actives 82% (n = 2,400). CHO RD-HGA16 TAAR1, Fluo-8 calcium fluorescence; scaled: DMSO 0%, maximal phenethylamine 100%;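 active = activation above a cutoff set at the run's mean compound activation plus 3 SD, cut at about 39% in these data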
Ga16 nonsel ag: counter-screen for TAAR1 agonists: nonselective agonists in parental cells; AID 651787; actives 50% (n = 2,400); shares compounds with TAAR1 agonist; CHO-Ga16 parental, Fluo-8 calcium fluorescence; normalized to maximal ATP response, DMSO zero; activation, % at 3 µM;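 active = activation above the run cutoff, the mean activation over all tested wells plus 3 SD, cut at about 12% in these data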
TAAR1 desens: human TAAR1 agonist that also desensitizes the receptor. shares compounds with TAAR1 agonist. actives 46% (n = 2,400). CHO RD-HGA16 hTAAR1, Fluo-8 calcium, beta-PEA response inhibition. inhibition, % at 3 µM;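 active = inhibition above the run cutoff, the mean inhibition of all test compounds plus 3 SD, cut at about 49% in these data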;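 note: beta-PEA stimulus applied at its EC80; loss of beta-PEA calcium signal after compound pretreatment read as receptor desensitization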
Ga16 antag count: nonselective Ga16 antagonism, counter-screen; shares compounds with TAAR1 agonist; CHO-Ga16 ATP-induced calcium, Fluo-8 fluorescence; inhibition, % at 3 µM; actives 39% (n = 2,400);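 active = inhibition above the plate's mean compound inhibition plus 3 SD, computed per plate, cut at about 22% in these data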
Of the large screens only hits and unclear results are named; the others gave an inactive call (follow-up assays come after a bar, where shown). Shown are actives, neighbours in structure and some others; about 4.2% of the full set was active somewhere.

O=C1c2ccccc2C(c2nnnn2Cc2ccccc2)N1Cc1ccco1 (stereo not drawn)	none (no result: OX1R antag-1, OX1R antag-2, CHO parental Ca)
CS(=O)(=O)Nc1ccc(C(=O)NCc2ccccn2)cc1	none
COc1ccc(C(=O)CC(=O)C(=O)NCCc2cccc(C)c2)cc1	TAAR1 antagonist 80, TAAR1 agonist 84 | TAAR1 ag conf 94 | Ga16 nonsel ag inactive | TAAR1 desens 84 | Ga16 antag count inactive
Cc1cc(Cl)nc(Cl)c1C(=O)NCCc1ccccc1	none (no result: TAAR1 antagonist, TAAR1 agonist) | Ga16 nonsel ag inactive | Ga16 antag count inactive
COc1ccc(OC(=O)NCCc2ccccc2)cc1	TAAR1 agonist 57 | TAAR1 ag conf 84 | Ga16 nonsel ag inactive | TAAR1 desens 73 | Ga16 antag count inactive
COc1ccc(C(=O)NNC(=S)NC(=O)c2cc(-c3ccccc3)nc3ccccc23)cc1	TAAR1 antagonist 88, TAAR1 agonist 128 | TAAR1 ag conf 122 | Ga16 nonsel ag 94 | TAAR1 desens 95 | Ga16 antag count 73
OC(c1ccccc1)(c1ccccc1)C1CCN(CCCOc2ccc(C(F)(F)F)cc2)CC1	TAAR1 agonist 43.4 (no result: OX1R antag-1, OX1R antag-2, CHO parental Ca) | TAAR1 ag conf inactive | Ga16 nonsel ag 19.0 | TAAR1 desens inactive | Ga16 antag count 38.2
CCCCCCCCCCCCCCC(O)C[N+](C)(CCO)CCO (stereo not drawn)	TAAR1 antagonist 76.7, TAAR1 agonist 54.2 (no result: OX1R antag-1, OX1R antag-2, CHO parental Ca) | TAAR1 ag conf inactive | Ga16 nonsel ag inactive | TAAR1 desens inactive | Ga16 antag count 30.0
Cc1ccc(OCC(=O)NNC(=S)NC(=O)C(C)(C)C)c(Br)c1	TAAR1 antagonist 106, TAAR1 agonist 155 | TAAR1 ag conf 132 | Ga16 nonsel ag 109 | TAAR1 desens 98 | Ga16 antag count 72
CCOc1ccc(NS(=O)(=O)c2ccc(C(=O)NCc3ccccn3)cc2)cc1	TAAR1 agonist 70.6 | TAAR1 ag conf 120.2 | Ga16 nonsel ag 58.6 | TAAR1 desens 67.3 | Ga16 antag count 29.6
CCOc1ccc(N(Cc2cc3ccc(C)cc3[nH]c2=O)S(=O)(=O)c2ccccc2)cc1	none
COc1ccccc1NC(=O)N(Cc1cc2cc(OC)c(OC)cc2[nH]c1=O)CC1CCCO1 (stereo not drawn)	none
Cc1ccc(Cn2c(CN(C)Cc3ccccc3)nc3c2c(=O)n(C)c(=O)n3C)cc1	TAAR1 agonist 70.1 | TAAR1 ag conf 39.9 | Ga16 nonsel ag 26.4 | TAAR1 desens inactive | Ga16 antag count inactive
COc1ccc(C(=O)/C=C/N2CCCCC2)cc1OC	none
O=C(CCC(=O)c1ccc(Oc2ccccc2)cc1)Nc1ccc(C(=O)O)cc1	none
Cc1cccc(Nc2cc(C)c3c(O)cccc3n2)c1C	TAAR1 antagonist 82, TAAR1 agonist 94 | TAAR1 ag conf 96 | Ga16 nonsel ag 22 | TAAR1 desens 92 | Ga16 antag count inactive
COc1ccccc1NC(=O)c1nn(-c2ccc(Cl)cc2)ccc1=O	none
COc1ccc(/C=N/NC(=O)CSCC(=O)Nc2ccccc2)cc1	none
O=C(Nc1ccccc1Cl)C1CCCN(S(=O)(=O)c2ccc(F)cc2)C1 (stereo not drawn)	none
N#Cc1c(NCCN)nc(-c2ccccc2)c2c1CCCC2	TAAR1 agonist 54.2 | TAAR1 ag conf 37.9 | Ga16 nonsel ag inactive | TAAR1 desens inactive | Ga16 antag count inactive
Cc1nn(Cc2ccc(Cl)c(Cl)c2)c(C)c1NC(=O)c1sc2ccccc2c1Cl	none
Cn1c(=O)c2c(nc(N3CCc4ccccc4C3)n2Cc2ccc(Br)cc2)n(C)c1=O	TAAR1 agonist 55.0 | TAAR1 ag conf 61.1 | Ga16 nonsel ag inactive | TAAR1 desens inactive | Ga16 antag count inactive
CCOc1ccc(NS(=O)(=O)c2ccc(C(=O)NCC(c3ccco3)N(C)C)cc2)cc1 (stereo not drawn)	TAAR1 agonist 89 | TAAR1 ag conf 80 | Ga16 nonsel ag 50 | TAAR1 desens inactive | Ga16 antag count 39
CC1(C)CC(=O)C(C=NCCN2CCOCC2)=C(O)C1	none
CC(=O)c1c(C)[nH]c(C(=O)COC(=O)c2cc(S(=O)(=O)N(C)c3ccccc3)ccc2Cl)c1C	none
O=[N+]([O-])c1ccc(/C=C/C2=NN(c3ccccc3)C(c3ccco3)C2)cc1 (stereo not drawn)	OX1R antag-1 80, TAAR1 antagonist 75, CHO parental Ca 69, TAAR1 agonist 80 | TAAR1 ag conf 128 | Ga16 nonsel ag 198 | TAAR1 desens 90 | Ga16 antag count 95
COC1=C(Nc2ccc(C)cc2)C(=O)c2ccccc2C1=O	none
COCCN(C(=O)CNC(=O)c1ccco1)C(C(=O)NC1CCCC1)c1ccc(OC)c(OC)c1 (stereo not drawn)	none
COc1ccc2c(Cl)c(C(=O)N/N=C/c3ccncc3)sc2c1	TAAR1 antagonist 49, TAAR1 agonist 72 | TAAR1 ag conf inactive | Ga16 nonsel ag inactive | TAAR1 desens inactive | Ga16 antag count inactive
N#Cc1nc(-c2cccs2)oc1NCCc1ccccc1	TAAR1 agonist 51 | TAAR1 ag conf 49 | Ga16 nonsel ag inactive | TAAR1 desens inactive | Ga16 antag count inactive
CN(C)CCCN(C(=O)c1ccc(S(=O)(=O)N2CCc3ccccc32)cc1)c1nc2ccc(F)cc2s1	TAAR1 agonist 51 | TAAR1 ag conf 66 | Ga16 nonsel ag 36 | TAAR1 desens 57 | Ga16 antag count 41
CCc1ccc(CN(C)C(=O)c2cc(S(=O)(=O)N3CCOCC3)ccc2N2CCCC2)cc1	none
Cc1ccc2nc(-c3cccc(SC4CCCCC4)c3)c(NC3CCCCC3)n2c1	none
CC(C)c1ccc(OCCCN2CCC(C(O)(c3ccccc3)c3ccccc3)CC2)cc1	TAAR1 agonist 41.1 (no result: OX1R antag-1, OX1R antag-2, CHO parental Ca) | TAAR1 ag conf 58.6 | Ga16 nonsel ag 35.1 | TAAR1 desens 59.2 | Ga16 antag count 55.2
CC1CN(C(=O)COC(=O)c2cc(Cl)ccc2Cl)CC(C)O1 (stereo not drawn)	none
Cc1ccc(CCNC(=O)c2coc3nc4ccccc4nc23)cc1	TAAR1 agonist 70.1 | TAAR1 ag conf inactive | Ga16 nonsel ag inactive | TAAR1 desens inactive | Ga16 antag count 23.1
CCn1c(SCC(=O)NC2CCCc3ccccc32)nnc1-c1ccncc1 (stereo not drawn)	none

Source: PubChem BioAssay
